FN deposition inh: inhibitors of fibronectin matrix deposition, primary screen, AH1F cells, Alexa488-fibronectin fluorescence, plate reader | inhibition, % at 12.6 µM | 350,000 tested, 0.086% active | AH1F fibroblasts, overnight | AID 743247, 2014;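 active = mean inhibition across replicates of 30% or more, regardless of how many single replicates reach that level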;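 note: positive control wells lacked labelled fibronectin entirely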
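Material: AH1F fibroblast monolayer depositing Alexa488-labelled fibronectin into matrix / Amount: 10000 AH1F cells per well / Signal: fluorescence 485/525 nm / Medium: DMEM, 2% serum / Compound: single dose, pinned / Incubation: 1 h cell adhesion before compound, then overnight fibronectin incubation / Reagent: Alexa488-FN, 24 nM final / Read-out: inhibition of fibronectin deposition signal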
Env fusion inh: inhibitors of HIV-1 Env-driven cell-cell fusion, primary screen, HeLa-JRFL effector, CEM21 target cells, luciferase; AID 651610, 2012; inhibition, % at 12.3 µM; 360,000 tested, 1.1% active;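 active = mean replicate inhibition score of at least 50 and every replicate individually at or above 50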;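 note: 0% = plate neutral controls and 100% = maraviroc near 300 nM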
S100A4 inh HTS: inhibitors of S100A4-myosin IIA peptide binding, primary screen, biochemical, fluorescence polarization, TAMRA-MyoIIA peptide. Protein S100-A4 (Homo sapiens), P26447. inhibition, % at 10.7 µM. 360,000 tested, 0.14% active. AID 652163, 2013;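 active = mean inhibition of at least 70% across replicates, with every replicate also reaching that level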
Target sequence (P26447 whole entry, looked up): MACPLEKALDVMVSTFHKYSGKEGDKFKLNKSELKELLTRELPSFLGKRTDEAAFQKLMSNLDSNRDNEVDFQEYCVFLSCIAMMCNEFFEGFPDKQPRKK
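Material: S100A4 monomer (human). Medium: Calcium-containing HEPES buffer, pH 7.2. Probe or stimulus: labelled myosin peptide probe, 5 nM. Compound dosing: one concentration per compound. Timing: polarization read 5 min after assay mix addition, stable 5–60 min. Benchmarks: DMSO as neutral control, TFP as positive control.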
rRNA inh HTS: reduced GFP signal of wild-type E. coli, primary screen, bacterial rRNA inhibitor project, GFP/RFP fluorescence, OD600, single point | E. coli WT GFP vs humanized-ribosome RFP mutants, 24 h; stronger effect = lower value; DMSO median 0, no signal -100 | 350,000 tested, 1.6% active | GFP signal change (wild-type ribosome), % (no concentration beside the values) | AID 720706, 2013;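 active = significant combined selectivity score with lowered wild-type GFP, culture density cut under 30%, mutant RFP and density less affected; inactive = any of these conditions unmet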
Vif inh: HIV Vif self-association inhibitors, primary screen, imaging, HEK293T, single point | HEK293T cells, Vif self-association by quenched fluorescence, 24 h | inhibition, % at 7.49 µM | 340,000 tested, 0.35% active; in the data active = inhibition above about 50%, passing the limit was not always enough
miR-122 sensor: miR-122 Renilla sensor signal increase in Huh7, primary screen, miR-122 inhibitor project, cell-based, single point, plate reader; Huh7 miR-122 Renilla luciferase sensor, 48 h; neutral wells = 0, positive control = 100; activation (reporter increase), % at 12.5 µM; 340,000 tested, 0.3% active; AID 602342, 2012;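 active = mean replicate activation score at least 90 and every replicate individually at or above 90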;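 note: higher luciferase means less miR-122 activity so hits act as miR-122 inhibitors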
* marks the source's active call; other numbers are inactive results; i = inactive; u = inconclusive; x = no result shown; ! = not active in a repeat; [ ] = another dose, or the depositor's remark. Sampled rows, rich in hits. Any-hit rate of the full collection: about 2.6%.

SMILES	FN deposition inh	Env fusion inh	S100A4 inh HTS	rRNA inh HTS	Vif inh	miR-122 sensor
O=C(N/N=C/c1ccco1)C1CC1c1ccccc1 (stereo not given)	-5	-11	-4	12	-13	x
COc1ccccc1C(=O)OCC(=O)Nc1ccccc1OC(F)F	10	3	-26	-18	1	x
CCc1ccc(-c2cc(C)no2)cc1S(=O)(=O)NCc1ccccc1OC	2	-7	15	-11	-6	109*
CCCOc1ccc(C(=O)NNC(=S)NC(=O)c2ccco2)cc1	9	23	0	-48*	-11	x
COCCOC(=O)c1c(C)oc2ccc(NS(=O)(=O)c3ccc(C)cc3)cc12	-15	9	-7	-16	-9	103*
CCCNC(=O)N1C[C@H](O)COC[C@@H]2O[C@@H](CC(=O)NCc3ccncn3)CC[C@H]21	-11	12[16.7 µM]	2	-4	x	-2[16.7 µM]
C[C@@H]1CN([C@@H](C)CO)S(=O)(=O)c2ccc(-c3ccncc3)cc2O[C@H]1CN(C)Cc1cccnc1	-1	-15[16.7 µM]	-34	-6	x	2[16.7 µM]
CN1c2ccc(C#Cc3cccnc3)cc2[C@@H]2[C@@H](CCN2C(=O)C2CCC2)[C@H]1CO	15	15[16.7 µM]	4	-10	x	x
CN(CC(=O)NCCc1ccc(S(N)(=O)=O)cc1)CC(=O)Nc1ccc(Cl)c(C(F)(F)F)c1	2	93*	-5	-15	-11	x
COc1ccc(S(=O)(=O)Nc2cccc3c2O[C@@H](CN(C)Cc2ccc(C(F)(F)F)cc2)[C@H](C)CN([C@H](C)CO)C3=O)cc1	-14	-116[16.7 µM]	9	-6	x	102*[16.7 µM]
CCOC(=O)c1sc(NC(=O)CSC(=S)N2CCN(C)CC2)nc1C	0	30	-3	-25*	-1	x
COC(=O)COc1ccc(/C=N/NC(=O)CN(c2ccccc2OC)S(=O)(=O)c2ccccc2)cc1	-4	-29	1	3	57*	x
CCn1c(-c2cc(-c3cccc(OC)c3)nc3ccccc23)n[nH]c1=S	x	x	-5	-44*	-20	1
COc1ccc(-c2cc(-c3cc(F)ccc3O)[nH]n2)cc1OC	x	x	0	-33*	-3	0
Cc1ccc(S(=O)(=O)N(C)C)cc1NC(=O)C(C)N(C)CCOc1ccc(Cl)cc1 (stereo not given)	0	69*	-1	-9	-10	x
C[C@@H]1CCCCO[C@H](CN(C)Cc2ccc3c(c2)OCO3)[C@@H](C)CN([C@H](C)CO)C(=O)c2cc(NC(=O)Cc3ccccc3)ccc2O1	x	-1[16.7 µM]	x	0	x	-5[16.7 µM]
C=CCc1cccc(/C=N/NC(=O)C(=O)Nc2ccc(C)cc2)c1O	8	-29	6	31	3	-4
Cc1ccccc1S(=O)(=O)N1C[C@H]2[C@H]3C(=O)N(C4CCCCC4)C(=O)[C@H]3CC(=O)[C@H]2[C@@H]1c1ccc(Cl)cc1	x	132*	15	4	x	-7
CCn1cc(Br)c(C(=O)Nc2ccc(OC)cc2)n1	-12	-55	0	-12	u	8
C[C@@H]1CN([C@@H](C)CO)C(=O)c2cc(NS(=O)(=O)c3cn(C)cn3)ccc2O[C@@H](C)CCCCO[C@H]1CN(C)C(=O)CCCN(C)C	x	-7[16.7 µM]	7	8	x	6[16.7 µM]
CC(=O)N1CC2(C1)[C@H](c1ccc(-c3ccc(C#N)cc3)cc1)[C@@H](CO)N2C(C)=O	x	x	-4	-1	x	x
CC(C)CC#Cc1ccc([C@@H]2[C@H]3CN(C(=O)Cc4ccccc4)CC(=O)N3[C@H]2CO)cc1	x	x	11	2	x	x
O=c1cc(N2CCCCC2)c(-c2ccccc2)nn1Cc1ccccc1	6	-8	7	-60	7	14
C[C@H]1CN([C@@H](C)CO)C(=O)c2cccc(NS(=O)(=O)c3ccc(Cl)cc3)c2O[C@H]1CN(C)Cc1ccc(-c2ccccc2)cc1	-8	16[16.7 µM]	0	x	x	-3[16.7 µM]
C[C@@H]1CN([C@@H](C)CO)C(=O)c2cccc(NS(=O)(=O)c3cccs3)c2O[C@@H]1CN(C)Cc1ccc(Cl)c(Cl)c1	x	46[16.7 µM]	-13	-5	x	1[16.7 µM]
SMILES	FN deposition inh	Env fusion inh	S100A4 inh HTS	rRNA inh HTS	Vif inh	miR-122 sensor
COc1cc2c(cc1NC(=O)C(C)Sc1cccc[n+]1[O-])oc1ccccc12 (stereo not given)	0	8	1	-33*	-12	x
Cc1cc(C)n(-c2ccc(C(=O)N3CCc4ccccc43)cc2)n1	-1	-83	x	x	0	-4
COC(=O)[C@@]1(Cc2ccc(F)cc2)[C@H]2c3cc(C(=O)N4CCCC4)n(CCc4ccccn4)c3C[C@H]2CN1C(=O)c1ccccc1	44*	-44	-4	9	x	x
COc1cc(NC(=O)C/C(C)=N/NC(=O)C(=O)NCCO)c(OC)cc1Cl	-5	7	-18	-52*	11	x
O=C(NCCN1CCNCC1)c1ccccc1O	0	-5	-3	x	62*	-8
COc1cc(OC)c(N(C)S(=O)(=O)c2cccc(C(=O)NC3=NCCS3)c2)cc1Cl	-10	10	3	-23*	5	46
COc1ccc(N(CC(=O)NCCSC2CCCCC2)S(=O)(=O)c2ccccc2)c(OC)c1	-8	64*	-5	-11	-1	-1
Cc1occc1C(=O)NNC(=S)Nc1cccc([N+](=O)[O-])c1	x	x	0	-19*	14	x
COC(=O)c1c(NC(=O)COC(=O)c2ccccn2)sc(C)c1C	19	-3	-2	1	-11	-2
Cc1ccccc1Nc1cccc2nonc12	-1	-5	-6	-40*	-7	2
CCOc1ccccc1C(=O)NCC(=O)NNC(=O)CN(C)S(=O)(=O)c1ccc(Cl)cc1	-8	69*	-5	13	3	-5
c1ccc(CN2CCN(C3CCCSc4ccccc43)CC2)cc1 (stereo not given)	-4	-126	4	-30*	8	x
COc1ccc(Nc2nc(C(=O)NCc3ccco3)cs2)cc1	-9	30	-1	-44*	-3	-9
COc1ccc(S(=O)(=O)Nc2ccc3c(c2)CC(=O)N([C@H](C)CO)C[C@H](C)[C@@H](CN(C)CC2CC2)O3)cc1	1	13[16.7 µM]	118*	0	x	6[16.7 µM]
CCOC(=O)[C@]12Cc3c(cc(OC)c(OC)c3OC)[C@H]1N(CCC(=O)OC)C(=O)c1cc(OC)ccc12	1	-3	2	-24*	x	x
Cc1cc(=O)c2ccccc2n1Cc1ccccc1	-8	3	-4	-22*	-21	x
CCc1nc(NCc2cccs2)c2nnn(Cc3ccccc3)c2n1	3	19	-2	5	-3	-2
O=C(C[C@H]1CC[C@@H](NC(=O)Nc2ccc3c(c2)OCO3)[C@@H](CO)O1)NCc1ccc(F)cc1	x	7[16.7 µM]	6	2	x	x
C[C@H]1CN([C@@H](C)CO)C(=O)c2cc(C#CC3CCCCC3)cnc2O[C@H]1CN(C)C(=O)Cc1ccccn1	2	6[16.7 µM]	-44	1	x	-11[16.7 µM]

Assay outcomes from PubChem.
